The source of these data is ChEMBL document CHEMBL4311983, “Development of chalcone-O-alkylamine derivatives as multifunctional agents against Alzheimer's disease” (Eur J Med Chem, 2019).

Data set [1] concerns the target T1, Cholinesterase (Homo sapiens, UniProt P06276). Description: Inhibition of BuChE (unknown origin).
The nature of data set [2]: Selectivity index, ratio of IC50 for equine BuChE to IC50 for electric eel AChE. A digest of the protocol: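 Ratio of Ellman-assay IC50 values, BuChE over AChE. Enzymes were equine serum BuChE and electric eel AChE, each at 0.05 U/mL final in pH 8.0 phosphate buffer. Each IC50 is the mean of three independent experiments run in triplicate.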
Data set [3] concerns the target T2, Amine oxidase [flavin-containing] B (Homo sapiens, UniProt P27338).
T2 sequence (P27338 whole entry): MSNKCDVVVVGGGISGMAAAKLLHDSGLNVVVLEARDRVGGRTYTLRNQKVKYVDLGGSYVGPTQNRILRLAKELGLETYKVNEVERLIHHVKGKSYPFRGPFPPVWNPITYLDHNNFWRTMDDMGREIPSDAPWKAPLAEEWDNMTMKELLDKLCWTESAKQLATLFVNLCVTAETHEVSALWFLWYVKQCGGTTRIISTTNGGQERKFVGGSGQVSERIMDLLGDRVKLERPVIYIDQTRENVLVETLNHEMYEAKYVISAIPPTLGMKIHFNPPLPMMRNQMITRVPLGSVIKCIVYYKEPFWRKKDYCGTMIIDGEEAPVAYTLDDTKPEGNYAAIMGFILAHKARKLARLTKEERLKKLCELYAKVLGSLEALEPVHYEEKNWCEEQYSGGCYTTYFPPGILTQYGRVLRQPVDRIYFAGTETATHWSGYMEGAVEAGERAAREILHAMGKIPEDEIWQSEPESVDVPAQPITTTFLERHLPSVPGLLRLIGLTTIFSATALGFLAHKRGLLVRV
Description: biochemical. It counts as cell-based.

Data set [4] can be described thus: Inhibition of Cu2+-induced amyloid beta (1 to 42 residues) aggregation at 25 uM after 24 hrs by thioflavin T-based fluorescence assay relative to control. The gist of the method:
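Aβ1-42 (25 μM final) with Cu2+ (25 μM final) in 20 mM HEPES pH 6.6, 150 NaCl, ± compound 25 μM final, 37 °C for 24 h; 5 μM ThT in 50 mM glycine-NaOH pH 8.50 added; ex 446/em 490 nm; triplicate.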

Data set [5] addresses T3, Acetylcholinesterase (Electrophorus electricus, UniProt O42275). The class given is single protein.
Data set [6] deals with Cholinesterase (Equus caballus, UniProt P81908). Description: Inhibition of equine butyrylcholinesterase using butyrylthiocholine iodide as substrate incubated for 15 mins by Ellman's method. The gist of the method: (§1)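 Modified Ellman assay in phosphate buffer pH 8.0, with enzyme at 0.05 U/mL final: eel AChE, equine serum BuChE or human serum BuChE. Test compound was added at several concentrations, and blanks lacked enzyme.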
(DTNB colorimetry detects thiols as they appear.)

Data set [7] addresses T4, Amine oxidase [flavin-containing] A (Homo sapiens, UniProt P21397).
T4 sequence (P21397 whole entry): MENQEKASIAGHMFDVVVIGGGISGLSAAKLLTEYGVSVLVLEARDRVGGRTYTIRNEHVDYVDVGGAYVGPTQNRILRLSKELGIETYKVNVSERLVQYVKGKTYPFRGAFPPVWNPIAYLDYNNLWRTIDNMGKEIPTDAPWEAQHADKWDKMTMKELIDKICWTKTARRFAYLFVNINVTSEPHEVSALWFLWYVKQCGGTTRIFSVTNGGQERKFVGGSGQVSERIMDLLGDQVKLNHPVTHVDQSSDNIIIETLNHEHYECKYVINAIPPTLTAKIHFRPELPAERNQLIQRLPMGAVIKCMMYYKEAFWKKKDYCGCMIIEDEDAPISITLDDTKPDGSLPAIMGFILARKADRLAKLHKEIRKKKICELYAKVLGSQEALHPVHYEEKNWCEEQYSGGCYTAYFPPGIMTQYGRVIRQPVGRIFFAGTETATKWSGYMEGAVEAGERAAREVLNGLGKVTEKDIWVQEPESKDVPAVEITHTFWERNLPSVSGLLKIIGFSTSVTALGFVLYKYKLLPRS
The data set is described as follows: Inhibition of recombinant human MAO-A expressed in baculovirus infected BTI insect cells at 10 uM using kynuramine as substrate after 30 mins by fluorescence based assay relative to control. The settings on record: 0.5 h.

Data set [8] can be described thus: Antioxidant activity assessed as trolox equivalent of AAPH-induced radical scavenging activity preincubated for 15 mins followed by AAPH addition measured every minute for 120 mins by ORAC fluorescein assay. The class given is functional. The gist of the method: (§2)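 ORAC-FL in 75 mM phosphate buffer pH 7.40; fluorescein 150 nM final plus test antioxidant; Trolox standard at 1-8 μM final; values as Trolox equivalents.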

In data set [9] the target is Amyloid-beta precursor protein (Homo sapiens) (UniProt P05067). The data set is described as follows: Inhibition of HFIP-pretreated amyloid beta (1 to 42 residues) (unknown origin) self aggregation at 25 uM after 24 hrs by ThT-based fluorescence method relative to control. The gist of the method:
(§3)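 HFIP-treated Aβ1-42, dried, redissolved in DMSO; 25 μM final peptide incubated with 25 μM compound in 50 mM phosphate buffer pH 7.40, 37 °C, 24 h; 5 μM ThT in 50 mM glycine-NaOH pH 8.0 added; fluorescence ex 446/em 490 nm.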

Data set [10] concerns the target T2, Amine oxidase [flavin-containing] B. Description: Inhibition of MAO-B (unknown origin) relative to control.
The nature of data set [11]: Antioxidant activity assessed as AAPH scavenging activity by ORAC fluorescein assay. It counts as functional. The gist of the method: as §2
For data set [12], the target named is T3, Acetylcholinesterase. Description: Inhibition of Electric eel AChE. A digest of the protocol:
as §1

The target of data set [13] is T2, Amine oxidase [flavin-containing] B. Description: Inhibition of MAO-B (unknown origin).
Data set [14] addresses Amyloid-beta precursor protein (Homo sapiens) (UniProt P05067). Description: Inhibition of self-induced amyloid beta ( 1 to 42 residues) (unknown origin) aggregation relative to control. Conditions: concentration not given here. The gist of the method: as §3
Data set [15] deals with Acetylcholinesterase (Homo sapiens, UniProt P22303). Description: Inhibition of human AChE using acetylthiocholine iodide as substrate after 15 mins by Ellman's method.
The target in data set [16] is T1, Cholinesterase. Description: Inhibition of human BuChE using butyrylthiocholine iodide as substrate incubated for 15 mins by Ellman's method. The gist of the method: as §1
Data set [17] in a line: Disaggregation of Cu2+ induced preformed fibrils of amyloid beta (1 to 42) at 25 uM preincubated with Cu2+ for 24 hrs followed by compound addition and measured after 24 hrs by thioflavin-T based fluorescence assay relative to control. The gist of the method: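 Aβ1-42 and Cu2+ (each 25 μM final) in 20 mM HEPES pH 6.6, 150 mM NaCl, preincubated 24 h at 37 °C; compound (25 μM final) added, another 24 h at 37 °C under film; 5 μM ThT in glycine-NaOH added; ex 446/em 490 nm; triplicate.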

Sequence of Cholinesterase (Equus caballus, UniProt P81908) (P81908 whole entry): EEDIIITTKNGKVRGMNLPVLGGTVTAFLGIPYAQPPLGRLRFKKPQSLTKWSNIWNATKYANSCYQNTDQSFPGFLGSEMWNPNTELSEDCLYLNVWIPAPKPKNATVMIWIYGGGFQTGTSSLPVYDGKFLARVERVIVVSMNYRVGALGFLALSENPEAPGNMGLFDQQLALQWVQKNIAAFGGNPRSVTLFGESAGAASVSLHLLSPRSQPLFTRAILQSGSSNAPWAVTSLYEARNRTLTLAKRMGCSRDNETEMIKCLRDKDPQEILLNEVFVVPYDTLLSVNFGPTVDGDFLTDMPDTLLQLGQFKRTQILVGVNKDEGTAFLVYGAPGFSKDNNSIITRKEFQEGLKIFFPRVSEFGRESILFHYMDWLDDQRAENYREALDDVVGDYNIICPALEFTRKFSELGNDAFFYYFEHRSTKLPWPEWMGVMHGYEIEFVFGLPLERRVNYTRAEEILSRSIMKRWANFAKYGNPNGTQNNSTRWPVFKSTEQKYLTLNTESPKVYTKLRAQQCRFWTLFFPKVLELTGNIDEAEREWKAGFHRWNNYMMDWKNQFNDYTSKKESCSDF
T3 sequence (O42275 whole entry): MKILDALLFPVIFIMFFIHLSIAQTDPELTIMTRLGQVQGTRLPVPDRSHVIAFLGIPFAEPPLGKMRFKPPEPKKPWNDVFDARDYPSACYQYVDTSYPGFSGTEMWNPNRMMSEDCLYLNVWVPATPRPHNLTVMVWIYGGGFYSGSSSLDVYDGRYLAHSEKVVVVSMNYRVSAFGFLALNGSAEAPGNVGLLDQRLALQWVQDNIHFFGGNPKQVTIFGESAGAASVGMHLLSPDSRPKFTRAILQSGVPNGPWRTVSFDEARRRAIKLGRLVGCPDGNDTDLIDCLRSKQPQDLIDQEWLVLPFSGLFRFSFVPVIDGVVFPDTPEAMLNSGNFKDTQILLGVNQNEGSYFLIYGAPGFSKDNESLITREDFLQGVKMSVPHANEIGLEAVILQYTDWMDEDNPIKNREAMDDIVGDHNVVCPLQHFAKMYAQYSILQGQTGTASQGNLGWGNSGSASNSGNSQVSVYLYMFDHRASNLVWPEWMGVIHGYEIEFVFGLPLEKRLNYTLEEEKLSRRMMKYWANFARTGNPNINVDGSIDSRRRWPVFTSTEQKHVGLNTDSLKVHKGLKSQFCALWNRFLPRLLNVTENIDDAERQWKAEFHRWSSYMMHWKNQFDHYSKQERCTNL
Sequence of Amyloid-beta precursor protein (Homo sapiens) (P05067 whole entry, the tested form may be a part): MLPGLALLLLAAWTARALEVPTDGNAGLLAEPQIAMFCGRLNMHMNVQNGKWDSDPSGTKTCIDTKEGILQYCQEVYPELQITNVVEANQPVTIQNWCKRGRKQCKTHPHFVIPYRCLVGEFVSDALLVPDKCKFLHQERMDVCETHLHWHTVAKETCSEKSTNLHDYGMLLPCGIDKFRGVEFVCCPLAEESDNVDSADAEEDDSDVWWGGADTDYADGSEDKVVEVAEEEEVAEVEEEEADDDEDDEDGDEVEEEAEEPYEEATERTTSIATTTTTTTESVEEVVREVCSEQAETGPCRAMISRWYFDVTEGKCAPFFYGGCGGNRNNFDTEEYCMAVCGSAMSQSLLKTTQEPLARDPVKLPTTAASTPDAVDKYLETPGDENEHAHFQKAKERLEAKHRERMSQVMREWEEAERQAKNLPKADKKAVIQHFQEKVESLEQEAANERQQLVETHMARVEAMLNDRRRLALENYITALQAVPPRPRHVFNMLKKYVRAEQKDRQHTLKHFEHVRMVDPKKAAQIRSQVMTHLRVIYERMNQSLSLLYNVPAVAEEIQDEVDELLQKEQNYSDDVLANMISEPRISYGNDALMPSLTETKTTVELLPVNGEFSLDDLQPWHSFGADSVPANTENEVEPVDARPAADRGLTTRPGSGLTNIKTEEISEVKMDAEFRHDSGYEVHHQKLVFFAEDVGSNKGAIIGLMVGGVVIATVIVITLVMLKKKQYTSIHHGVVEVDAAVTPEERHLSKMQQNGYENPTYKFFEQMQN
T1 sequence (P06276 whole entry): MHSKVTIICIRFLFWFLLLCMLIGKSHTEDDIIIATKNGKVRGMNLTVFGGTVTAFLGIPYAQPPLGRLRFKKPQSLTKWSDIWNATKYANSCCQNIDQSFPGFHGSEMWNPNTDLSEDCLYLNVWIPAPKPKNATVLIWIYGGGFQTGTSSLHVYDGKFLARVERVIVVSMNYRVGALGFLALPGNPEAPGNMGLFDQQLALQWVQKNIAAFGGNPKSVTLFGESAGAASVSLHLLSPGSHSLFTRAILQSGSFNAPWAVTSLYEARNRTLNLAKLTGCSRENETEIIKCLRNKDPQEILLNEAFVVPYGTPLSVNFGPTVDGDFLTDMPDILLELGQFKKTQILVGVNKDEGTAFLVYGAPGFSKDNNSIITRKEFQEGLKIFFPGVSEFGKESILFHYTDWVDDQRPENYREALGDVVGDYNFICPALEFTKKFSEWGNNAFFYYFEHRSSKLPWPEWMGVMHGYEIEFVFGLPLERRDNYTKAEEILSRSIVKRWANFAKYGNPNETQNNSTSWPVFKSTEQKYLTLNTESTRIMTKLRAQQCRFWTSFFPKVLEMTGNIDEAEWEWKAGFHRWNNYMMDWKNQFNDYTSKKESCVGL
Sequence of Acetylcholinesterase (Homo sapiens, UniProt P22303) (P22303 whole entry): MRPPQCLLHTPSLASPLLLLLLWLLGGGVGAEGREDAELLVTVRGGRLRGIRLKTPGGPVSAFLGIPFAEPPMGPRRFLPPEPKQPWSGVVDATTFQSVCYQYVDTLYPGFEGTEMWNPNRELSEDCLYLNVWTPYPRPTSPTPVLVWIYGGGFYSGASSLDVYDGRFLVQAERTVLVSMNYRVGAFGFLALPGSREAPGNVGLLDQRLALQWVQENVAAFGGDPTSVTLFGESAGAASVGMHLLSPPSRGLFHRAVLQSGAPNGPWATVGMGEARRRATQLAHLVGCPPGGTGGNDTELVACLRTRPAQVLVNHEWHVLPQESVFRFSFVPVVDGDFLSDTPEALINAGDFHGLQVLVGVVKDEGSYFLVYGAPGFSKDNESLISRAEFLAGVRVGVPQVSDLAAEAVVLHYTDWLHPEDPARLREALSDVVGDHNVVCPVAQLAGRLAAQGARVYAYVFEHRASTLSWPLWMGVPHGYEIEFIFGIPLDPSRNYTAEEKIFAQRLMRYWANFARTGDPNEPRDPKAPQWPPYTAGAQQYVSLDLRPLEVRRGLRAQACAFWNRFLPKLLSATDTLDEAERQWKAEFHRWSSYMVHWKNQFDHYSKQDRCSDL

The term IC50 denotes the concentration at which inhibition is half-maximal. A high value points to weaker potency in that assay. `CCN(C)C(=O)Oc1cccc(/C=C/C(=O)c2ccccc2O)c1`: it took 3.1 µM to reach half-maximal inhibition at Cholinesterase [1] (IC50). In other words, the single-digit micromolar range.
For orientation: inhibition means the relative decrease from the control value, in per cent. Regarding `CCN(CC)CCCCCCOc1ccc(/C=C/C(=O)c2ccc(OCCCCCCN(CC)CC)cc2O)cc1`, in [2], the Ratio IC50 turned out to be 1.1. The IC50 is 1.6 µM in data set [3], 3.7 µM against Acetylcholinesterase [5] and 4.2 µM at Cholinesterase [6]. The inhibition is 84.2% in data set [4] and 63.7% in data set [9]. Besides, in [7], the inhibition at 10 µM was 8.7%. The Activity in data set [8] was 1.1 Trolox eq.
With `CCN(CC)c1ccc(/C=C/C(=O)c2cc(-c3ccc(C(C)C(=O)OC)cc3F)ccc2O)cc1` (stereo not drawn), the “inhibition (INH)” value in [10] came to 75.5%. Further, the Activity in data set [11] turned out to be 3.3 Trolox eq.
Turning to `CCN(CC)Cc1ccc(/C=C/C(=O)c2ccc(OC)c(OC)c2)cc1O`, the IC50 was determined as 0.44 µM against Acetylcholinesterase [12] and 1.21 µM in [13]. The same compound returned an inhibition in data set [14] of 55%.
Consider `O=C(/C=C/c1ccccc1)c1ccc(OCCCCCCN2CCCC2)cc1O`, for which the IC50 against Acetylcholinesterase [15] is 3.2 µM; in [3] it was 12.7 µM; at Cholinesterase [16] it was 15.8 µM; on Acetylcholinesterase [5], 4.2 µM; at Cholinesterase [6], 12.3 µM. Moreover, the Ratio IC50 in data set [2] is 2.9. For the same compound, in data set [7], the inhibition at 10 µM was found to be 9.5%.
In data set [4], `COc1cc(/C=C/C(=O)CC(=O)/C=C/c2ccc(O)c(OC)c2)ccc1O` yielded an inhibition of 76.5%. Moreover, in [17], the Activity is 56.5%.
Regarding `O=C(/C=C/c1ccc(OCCCCCCN2CCCC2)cc1)c1ccccc1O`, the Ratio IC50 in data set [2] was 5.6. The results for the IC50 (in data set [3]; on Acetylcholinesterase [5]; on Cholinesterase [6]) were 18.5 µM, 8.9 µM and 50.2 µM, respectively. Besides, in data set [7], the inhibition at 10 µM is 15.6%.
